These results are taken from PubChem BioAssay AID624174 (Southern Research Specialized Biocontainment Screening …, 2012).

A word on the IC50: it is the concentration that inhibits the measured activity by half.

SMILES strings stand for the structures. The source made the active and inactive calls.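 The calls were made as follows: active = inhibition of 30% or more at any tested concentration; inactive = the rest.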

One experiment deals with Aspartyl aminopeptidase (Homo sapiens) (UniProt Q9ULA0). The experiment is described as follows: inhibition of human aspartyl aminopeptidase – biochemical, QFRET, H-Glu-NHMec substrate, set 3, selectivity assay for PFM18AAP inhibitor project, dose response (AID 624174). The following applies: purified recombinant hM18AAP, H-Glu-NHMec fluorescence. In short, it runs like this:
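Controls: wells lacking enzyme as background control; assay system: purified recombinant hM18AAP enzyme; quantity: 5 µg/mL enzyme; times: 90 min reaction, room temperature; compound: 10-point twofold series, 100 down to 0.2 µM; detection: NHMec fluorescence at 370/460 nm; evaluation: % inhibition and IC50 from logistic fit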
On to `Cc1cc(N(C)CCc2ccc(O)c(O)c2)c2ccccc2n1`, for which the IC50 was 9.75 µM.
For the molecule `Oc1ccc(CCNc2ccnc3cc(Cl)ccc23)cc1O`, the 50% inhibitory concentration (IC50) is 13.6 µM.
The same measure, in the same setting: then `Cc1cccc2c(N(C)CCc3ccc(O)c(O)c3)ccnc12`, with 10.5 µM; and `Oc1ccc(C2CCCN(c3ccnc4ccccc34)C2)cc1O` (centres undefined), with 5.59 µM.
Same read-out and setting: the same measure for `Cc1cccc2c(NCCc3ccc(O)c(O)c3)ccnc12`: 12.7 µM; for `CN(CCc1ccc(O)c(O)c1)c1ccnc2cc(Cl)ccc12`: 7.67 µM.
Still for that read-out and setting: then `CC(Cc1ccc(O)c(O)c1)Nc1ccnc2ccccc12` (centres undefined), with 14.4 µM; and `CN(CCc1ccc(O)c(O)c1)c1ccnc2c(F)cccc12`, with 7.92 µM.
As to `CN(CCCc1ccc(O)c(O)c1)c1ccnc2ccccc12`, the IC50 was 9.65 µM.
Consider `Oc1ccc(CCNc2ccnc3c(F)cccc23)cc1O`, for which the half-maximal inhibitory concentration (IC50) is 8.36 µM.
Same read-out and setting: then `CC(C)(CNc1ccnc2ccccc12)c1ccc(O)c(O)c1`, with 35 µM; and `Oc1ccc(C2CCN(c3ccnc4ccccc34)C2)cc1O` (centres undefined), with 5.59 µM.
As for `Oc1cccc(CCNc2ccnc3ccccc23)c1O`, the half-maximal inhibitory concentration (IC50) was 11.6 µM.
The same measure, in the same setting: the same measure for `CN(CCc1ccc(O)c(O)c1)c1ncnc2ccccc12`: 6.74 µM; for `Oc1ccc(CCCNc2c3c(nc4ccccc24)CCCC3)cc1O`: 9.5 µM.
Same read-out and setting: the same measure for `Oc1ccc(C2CCN(c3ccnc4ccccc34)CC2)cc1O`: 4.68 µM.

The same experiment, now with this note: purified recombinant hM18AAP, H-Glu-NHMec fluorescence; at 100 µM (top of the series).
On to `CCN(CCc1ccc(O)c(O)c1)c1c2ccccc2nc2ccccc12`, for which the inhibition result is “inactive”.
On the same count and under the same terms, the same measure for `CN(CCCc1ccc(O)c(O)c1)c1c2ccccc2nc2ccccc12`: “inactive”; for `COc1ccc(CCN(C)c2ccnc3c(C)cccc23)cc1OC`: “inactive”; for `COc1ccc(CCN(C)c2ccnc3cc(Cl)ccc23)cc1OC`: “inactive”.
Same read-out and setting: the same measure for `COc1cc(Br)c(CCNc2ccnc3ccccc23)cc1OC`: “inactive”; for `COc1ccc(CCN(C)c2c3ccccc3nc3ccccc23)cc1OC`: “inactive”.
On the same count and under the same terms, the same measure for `COc1ccc(CCN(C)c2ncnc3ccccc23)cc1OC`: “inactive”; for `COc1cc(Br)c(CCNc2c3ccccc3nc3ccccc23)cc1OC`: “inactive”.
As to `COc1ccc(C2CCN(c3ccnc4ccccc34)CC2)cc1OC`, the inhibition result was “inactive”.
Regarding `COc1cc(Br)c(CCNc2c3c(nc4ccccc24)CCCC3)cc1OC`, the inhibition entry was “inactive”.
The same measure, in the same setting: the same measure for `CN(CCc1ccc(O)c(O)c1)c1c2ccccc2nc2ccccc12`: “inactive”; for `COc1ccc(CCCN(C)c2c3ccccc3nc3ccccc23)cc1OC`: “inactive”; for `COc1ccc(CCN(C)c2ccnc3c(F)cccc23)cc1OC`: “inactive”.
On the same count and under the same terms, the same measure for `COc1ccc(CCNc2ccnc3cc(Cl)ccc23)cc1OC`: “inactive”; for `COc1ccc(CCNC(=O)c2cc(C)ccc2N)cc1OC`: “inactive”; for `COc1ccc(CCNc2cc(C)nc3ccccc23)cc1OC`: “inactive”.
On the same count and under the same terms, the same measure for `Clc1c2c(nc3ccccc13)CCCC2`: “inactive”; for `COc1ccc(CCCNc2c3c(nc4ccccc24)CCCC3)cc1OC`: “inactive”.
Consider `CCOc1ccc2nccc(N(C)CCc3ccc(OC)c(OC)c3)c2c1`, for which the inhibition result is “inactive”.
Turning to `COc1ccc(CCNc2c3c(nc4ccc(C)cc24)CCCC3)cc1OC`, the inhibition entry is “inactive”.
The same measure, in the same setting: the same measure for `CCN(CCc1ccc(OC)c(OC)c1)c1c2ccccc2nc2ccccc12`: “inactive”.
As to `COc1ccc(CCNc2ccnc3c(C)cccc23)cc1OC`, the inhibition result was “inactive”.
Still for that read-out and setting: then `COc1ccc(CCNc2ncnc3ccccc23)cc1OC`, with “inactive”.
For the molecule `COc1ccc(CCNc2ccnc3c(F)cccc23)cc1OC`, the inhibition entry is “inactive”.
On to `CCOc1ccc2nccc(NCCc3ccc(OC)c(OC)c3)c2c1`, for which the inhibition entry was “inactive”.
With `COc1ccc(CCN(C)c2cc(C)nc3ccccc23)cc1OC`, the inhibition result was “inactive”.
Regarding `COc1ccc(C2CCN(c3ccnc4ccccc34)C2)cc1OC` (centres undefined), the inhibition result was “inactive”.
On the same count and under the same terms, then `Nc1c2ccccc2nc2ccccc12`, with “inactive”.
